Key:
[1] = tested on: P388/ADR; test: Compound was evaluated for the growth inhibition of P388/ADR cells.; assay type: functional, cell-based; settings: Mus musculus
Outline: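 P388/ADR, a P388 subline selected for anthracycline resistance, grown in culture and exposed to drug for 48 h. IC50 (μM) was taken for growth inhibition. Resistance index = IC50 in P388/ADR ÷ IC50 in parent P388/S cells.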

[2] = tested on: P388; test: Compound was evaluated for the antitumor efficacy at optimal dose 0.012 mg/kg against leukemia P388 in mice on day 1,; assay type: functional, Mus musculus
[3] = Percent recovery of compound at pH 7; assay type: ADME
Outline: (§1)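 Drug stock in CH₃CN or EtOH was diluted 1:1 with citrate buffer (pH 4) or phosphate buffer (pH 7) and held at 23 °C for 22 h. Remaining drug was measured by reversed-phase C18 (5 μm) HPLC, eluting with 0.1 N NaH₂PO₄–CH₃CN (70:30 or 66:34, depending on compound). Result is reported as % recovery.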

[4] = Compound was evaluated for the change in Tm of isolated helical DNA in solution.; assay type: ADME
Outline: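 Thermal denaturation of calf thymus DNA (5.2×10⁻⁵ M, P) with drug at 5.2×10⁻⁶ M in 0.01 M phosphate buffer pH 7, 10⁻⁵ M EDTA, 5% Me2SO. ΔTm = Tm(DNA–drug complex) − Tm(DNA).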

[5] = Percent recovery of compound at pH 4; assay type: ADME; outline: as §1
[6] = tested on: L1210; test: Compound was evaluated for the 50% inhibition of the incorporation of [3H]- thymidine in the DNA (inhibition of synthesis in leukemia L1210 cells); assay type: functional; settings: Mus musculus, read-out: ED50 (the source's name)
[7] = Percent recovery of compound at pH 2; assay type: ADME
Outline: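 Drug stocks in CH3CN or EtOH were diluted 1:1 with phosphate buffer (pH 7), citrate buffer (pH 4) or 0.1 N HCl–KCl (pH 2). Solutions were held at 23 °C for 22 h, then aliquots were analysed by reversed-phase C18 HPLC eluted with 0.1 N NaH2PO4–CH3CN. Percent of drug recovered was reported.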

[8] = tested on: L1210; test: Compound was evaluated for the 50% inhibition of the incorporation of [3H]uridine in the RNA (inhibition of synthesis in leukemia L1210 cells); settings: Mus musculus, read-out: ED50 (the source's name)
[9] = Partition coefficient in octanol-phosphate buffer at pH 7.4
[10] = tested on: P388/S; test: (§2) Compound was evaluated for the growth inhibition of P388/s cells.; assay type: functional, cell-based; settings: Mus musculus
Outline: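 Cultured P388 cells were exposed to drug for 48 h and the IC50 for growth inhibition determined.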

[11] = tested on: P388; test: Compound was evaluated for the antitumor efficacy at optimal dose 3.1 mg/kg against leukemia P388 in mice on day 1,; assay type: functional, Mus musculus
[12] = tested on: P388; test: Compound was evaluated for the antitumor efficacy at optimal dose 8.0 mg/kg against leukemia P388 in mice on day q4d 5, 9, 13.,; assay type: functional, Mus musculus
[13] = tested on: P388; test: Compound was evaluated for the antitumor efficacy at optimal dose 7.5 mg/kg against leukemia P388 in mice on day 1,; assay type: functional, Mus musculus
[14] = tested on: P388/S; test: as §2; assay type: functional, cell-based; settings: Mus musculus; remark: listed apart in the source
Outline: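 Growth inhibition of P388/S cells (the standard screening P388 line) in culture after 48-h drug exposure; IC50 reported in μM.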

Change in Tm [4] | EC50 [6] | EC50 [8] | IC50 [14] | Structure (SMILES) | IC50 [1] | T/C [2] | Recovery [3] | Recovery [5] | Recovery [7] | logD [9] | IC50 [10] | T/C [11] | T/C [12] | T/C [13]
2.2 | > 100000 nM | 100000 nM | – | COc1cccc2c1C(=O)c1c(O)c3c(c(O)c1C2=O)C[C@@](O)(C(C)=O)C[C@@H]3OC1CC(NCC(=O)O)C(O)C(C)O1 (stereo not given in full) | – | – | – | – | – | 0.43 | – | – | – | –
0 | 13000 nM | 11000 nM | – | CCOC(=O)CNC1CC(O[C@H]2C[C@](O)(C(C)=O)Cc3c(O)c4c(c(O)c32)C(=O)c2c(OC)cccc2C4=O)OC(C)C1O (stereo not given in full) | – | – | – | – | – | – | – | – | – | –
8.4 | 1300 nM | 370 nM | – | CCOC(=O)CCCNC1CC(O[C@H]2C[C@](O)(C(C)=O)Cc3c(O)c4c(c(O)c32)C(=O)c2c(OC)cccc2C4=O)OC(C)C1O (stereo not given in full) | – | – | – | – | – | 2.04 | – | – | – | –
3.5 | 7500 nM | 1700 nM | – | COc1cccc2c1C(=O)c1c(O)c3c(c(O)c1C2=O)C[C@@](O)(C(C)=O)C[C@@H]3OC1CC(NCC(N)=O)C(O)C(C)O1 (stereo not given in full) | – | – | – | – | – | 1.65 | – | – | – | –
– | 7000 nM | 3500 nM | – | CCOC(=O)CN(CC#N)C1CC(O[C@H]2C[C@](O)(C(C)=O)Cc3c(O)c4c(c(O)c32)C(=O)c2c(OC)cccc2C4=O)OC(C)C1O (stereo not given in full) | – | – | – | – | – | – | – | – | – | –
10.5 | 660 nM | 330 nM | – | COc1cccc2c1C(=O)c1c(O)c3c(c(O)c1C2=O)C[C@@](O)(C(C)=O)C[C@@H]3O[C@H]1C[C@H](N)[C@H](O)[C@H](C)O1 [DAUNORUBICIN] | – | – | – | – | – | – | – | – | – | –
12.8 | 1600 nM | 580 nM | 68 nM | COc1cccc2c1C(=O)c1c(O)c3c(c(O)c1C2=O)C[C@@](O)(C(=O)CO)C[C@@H]3O[C@H]1C[C@H](N)[C@H](O)[C@H](C)O1 [DOXORUBICIN] | 8200 nM | – | – | – | – | – | – | – | 160% | 252%

Further lines, the compound ahead of its results:

Structure (SMILES) | Change in Tm [4] | EC50 [6] | EC50 [8] | IC50 [14] | IC50 [1] | T/C [2] | Recovery [3] | Recovery [5] | Recovery [7] | logD [9] | IC50 [10] | T/C [11] | T/C [12] | T/C [13]
COc1cccc2c1C(=O)c1c(O)c3c(c(O)c1C2=O)C[C@@](O)(C(=O)CO)C[C@@H]3OC1CC(N2CCOCC2C#N)C(O)C(C)O1 (stereo not given in full) | 8.7 | 3 nM | 0.53 nM | – | 0.3 nM | 262% | 74% | 54% | 10% | – | – | – | – | –
COCC(C#N)NC1CC(O[C@H]2C[C@](O)(C(=O)CO)Cc3c(O)c4c(c(O)c32)C(=O)c2c(OC)cccc2C4=O)OC(C)C1O (stereo not given in full) | 12.5 | 800 nM | 400 nM | – | – | – | 28% | 29% | 58% | 0.92 | 37 nM | – | – | –
COCC(C#N)NC1CC(O[C@H]2C[C@](O)(C(C)=O)Cc3c(O)c4c(c(O)c32)C(=O)c2c(OC)cccc2C4=O)OC(C)C1O (stereo not given in full) | 9.4 | 510 nM | 510 nM | – | – | – | – | – | – | 2.64 | – | – | – | –
COc1cccc2c1C(=O)c1c(O)c3c(c(O)c1C2=O)C[C@@](O)(C(C)=O)C[C@@H]3OC1CC(N(CC#N)CC(=O)[O-])C(O)C(C)O1.[Na+] (stereo not given in full) | 2.2 | 14000 nM | 5300 nM | – | – | – | – | – | – | 0.03 | – | – | – | –
COc1cccc2c1C(=O)c1c(O)c3c(c(O)c1C2=O)C[C@@](O)(C(C)=O)C[C@@H]3OC1CC(NCC#N)C(O)C(C)O1 (stereo not given in full) | 11.7 | 1800 nM | 820 nM | – | – | – | – | – | – | 2.28 | – | – | – | –
COc1cccc2c1C(=O)c1c(O)c3c(c(O)c1C2=O)C[C@@](O)(C(=O)CO)C[C@@H]3OC1CC(NCC#N)C(O)C(C)O1 (stereo not given in full) | 13.9 | 1200 nM | 290 nM | – | – | – | 82% | 86% | 92% | 1.2 | 28 nM | 184% | 148% | –

Source: ChEMBL document CHEMBL1123251, “N-(cyanomethyl)- and N-(2-methoxy-1-cyanoethyl)anthracyclines and related carboxyl derivatives” (J Med Chem, 1986)
